Calls of active or inactive are those of the source. No cut-off for these calls is given here.
Assays:
Format in all cases: cell-based
[1] = tested on: FRT; test: Potentiation of genistein-induced human CFTR delta F508 mutant gating activity expressed in forskolin-stimulated FRT cells assessed as increase in iodine influx measured as decrease in YFP fluorescence after 24 hrs at 27 degC relative to control
Method in brief: (§1)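 Potentiator plate-reader assay. FRT cells coexpressing human ΔF508-CFTR and YFP-H148Q/I152L, grown 18−24 h at 37 °C, then rescued 18−24 h at 27 °C. Cells are washed, then given 10 min of forskolin 20 μM plus compound in PBS (eight concentrations, 0−50 μM final). I⁻ influx comes from the YFP quench after iodide addition (2 s baseline, 12 s), by exponential regression. Controls are DMSO and genistein. EC50/Vmax come from four-parameter logistic fits; triplicate.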

[2] = Potentiation of genistein-induced human CFTR delta F508 mutant gating activity expressed in forskolin-stimulated FRT cells assessed as increase in iodine influx measured as decrease in YFP fluorescence after 24 hrs at 27 degC; method in brief: as §1
[3] = target: Cystic fibrosis transmembrane conductance regulator (Homo sapiens, UniProt P13569); test: (§2) Activity at human CFTR delta F508 mutant expressed in forskolin-stimulated FRT cells assessed as increase in iodine influx measured as decrease in YFP fluorescence after 18 to 24 hrs at 37 degC in presence of genistein; conditions: frt
Method in brief: (§3)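 Corrector plate-reader assay. FRT cells stably coexpressing human ΔF508-CFTR and YFP-H148Q/I152L, grown 24 h at 37 °C, then exposed to compound for 16−20 h (up to 25 μM, eight concentrations). Cells are washed, then given forskolin 20 μM plus genistein 50 μM in PBS for 20 min. I⁻ influx comes from the YFP quench recorded 2 s baseline plus 12 s after iodide addition, fitted by exponential regression. Controls are DMSO vehicle and a reference corrector. EC50/Vmax come from four-parameter logistic fits; triplicate.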

[4] = target: Cystic fibrosis transmembrane conductance regulator (Homo sapiens, UniProt P13569, F508DEL); test: as §2; method in brief: as §3
[5] = tested on: Cystic fibrosis transmembrane conductance regulator (Homo sapiens), P13569 [F508del]; test: Activity at human CFTR delta F508 mutant expressed in forskolin-stimulated basolateral membrane permeabilized FRT cells assessed as increase in apical chloride current at 10 uM after 18 to 24 hrs at 37 degC by short-circuit assay in presence of genistein
Method in brief: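 Short-circuit current. ΔF508-CFTR FRT cells are cultured 7−9 days on permeable inserts, then given compound for 18−24 h at 37 °C. Apical Cl⁻ current is recorded after basolateral permeabilization under an apical-to-basolateral Cl⁻ gradient. Forskolin 20 μM and genistein 50 μM are added, followed by CFTRinh-172 10 μM.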

[6] = tested on: FRT; test: Potentiation of genistein-induced human CFTR delta F508 mutant gating activity expressed in forskolin-stimulated basolateral membrane permeabilized FRT cells assessed as increase in apical chloride current at 3 to 100 uM after 24 hrs at 27 degC by short-circuit assay
Method in brief: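 Short-circuit current. ΔF508-CFTR FRT cells are cultured 7−9 days on permeable inserts and temperature-rescued 18−24 h at 27 °C. Apical Cl⁻ current is recorded in basolateral-permeabilized monolayers under an apical-to-basolateral Cl⁻ gradient. Forskolin 20 μM is added, then test compound, with CFTRinh-172 10 μM at the end.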

[7] = Homo sapiens, FRT, 24 h, read-out: EC50

Cystic fibrosis transmembrane conductance regulator (Homo sapiens, UniProt P13569), sequence (P13569 as listed by the source): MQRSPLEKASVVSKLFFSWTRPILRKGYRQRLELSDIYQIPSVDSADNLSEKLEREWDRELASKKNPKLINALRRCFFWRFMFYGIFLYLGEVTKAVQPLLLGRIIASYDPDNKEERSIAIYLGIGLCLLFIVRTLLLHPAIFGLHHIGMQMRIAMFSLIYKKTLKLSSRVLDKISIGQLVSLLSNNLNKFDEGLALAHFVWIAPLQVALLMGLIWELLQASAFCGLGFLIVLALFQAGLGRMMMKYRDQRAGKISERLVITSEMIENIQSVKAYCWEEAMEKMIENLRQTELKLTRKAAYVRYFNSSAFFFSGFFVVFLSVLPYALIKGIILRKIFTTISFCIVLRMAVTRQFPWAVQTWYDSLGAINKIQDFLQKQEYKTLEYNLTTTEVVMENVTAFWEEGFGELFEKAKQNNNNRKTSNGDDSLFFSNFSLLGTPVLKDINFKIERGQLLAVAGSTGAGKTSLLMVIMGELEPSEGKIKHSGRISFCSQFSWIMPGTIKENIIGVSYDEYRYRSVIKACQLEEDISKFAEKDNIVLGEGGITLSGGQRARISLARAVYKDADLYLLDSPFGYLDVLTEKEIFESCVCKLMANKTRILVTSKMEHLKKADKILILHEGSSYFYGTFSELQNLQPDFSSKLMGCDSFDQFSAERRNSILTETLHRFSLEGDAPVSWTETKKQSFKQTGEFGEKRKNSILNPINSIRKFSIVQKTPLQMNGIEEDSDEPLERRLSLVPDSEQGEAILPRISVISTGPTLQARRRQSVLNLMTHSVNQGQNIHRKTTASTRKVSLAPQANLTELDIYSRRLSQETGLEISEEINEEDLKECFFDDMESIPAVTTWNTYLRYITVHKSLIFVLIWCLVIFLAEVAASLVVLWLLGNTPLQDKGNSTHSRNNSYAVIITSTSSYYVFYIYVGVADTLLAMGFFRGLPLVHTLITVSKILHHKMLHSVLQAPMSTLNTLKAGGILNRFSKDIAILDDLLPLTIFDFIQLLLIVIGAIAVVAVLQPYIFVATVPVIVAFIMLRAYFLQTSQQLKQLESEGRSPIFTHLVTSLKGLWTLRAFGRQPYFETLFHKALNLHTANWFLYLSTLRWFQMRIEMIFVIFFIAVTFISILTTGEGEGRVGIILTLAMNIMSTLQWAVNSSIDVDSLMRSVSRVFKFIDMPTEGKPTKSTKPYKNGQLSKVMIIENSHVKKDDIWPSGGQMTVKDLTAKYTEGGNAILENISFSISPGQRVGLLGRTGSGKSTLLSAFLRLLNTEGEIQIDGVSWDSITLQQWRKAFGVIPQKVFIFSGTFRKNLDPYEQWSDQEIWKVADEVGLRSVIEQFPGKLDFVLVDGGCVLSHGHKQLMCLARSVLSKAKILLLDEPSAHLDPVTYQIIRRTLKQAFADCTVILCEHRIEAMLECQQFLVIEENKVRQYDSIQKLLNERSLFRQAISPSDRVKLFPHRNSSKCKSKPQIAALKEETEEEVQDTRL
Cystic fibrosis transmembrane conductance regulator (Homo sapiens, UniProt P13569, F508DEL), sequence (P13569 as listed by the source): as above
Cystic fibrosis transmembrane conductance regulator (Homo sapiens), P13569 [F508del], sequence (P13569 as listed by the source): as above

Structure (SMILES)	EC50 [2, 7]	EC50 [3]	EC50 [4]	EC50 ([2]; frt)	Activity [5]	Vmax [1]	Activity [6]
COc1ccc(C(=O)N2CCN(c3nc4cc(C)cc(C)c4cc3C#N)CC2)cc1	1.3 µM	Not Active	–	–	–	281 µM/s	–
Cc1cc(C)c2cc(C#N)c(N3CCN(C(=O)c4ccccn4)CC3)nc2c1	7.4 µM	Not Active	–	–	–	102 µM/s	–
COc1cccc(OC)c1C(=O)NCCNc1nc2cc(C)cc(C)c2cc1C#N	11.5 µM	–	3.7 µM	–	–	119 µM/s	–
Cc1cc(C)c2cc(C#N)c(NCCNC(=O)c3cnccn3)nc2c1	–	–	6.7 µM	Not Active	–	–	–
COc1cccc(C(=O)N2CCN(c3nc4cc(C)cc(C)c4cc3C#N)CC2)c1	1.2 µM	Not Active	–	–	–	200 µM/s	–
Cc1cc(C)c2cc(C#N)c(N3CCN(C(=O)c4cccnc4)CC3)nc2c1	–	Not Active	–	Not Active	–	–	–
COc1ccc(C(=O)NCCNc2nc3cc(C)cc(C)c3cc2C#N)cc1OC	48 µM	–	1.5 µM	–	–	216 µM/s	–
COc1ccc(C(=O)NCCNc2nc3cc(C)cc(C)c3cc2C#N)nc1	3.4 µM	–	2.7 µM	–	–	70 µM/s	–
Cc1cc(C)c2cc(C#N)c(NCCCNC(=O)c3ccncc3)nc2c1	13.2 µM	–	8.2 µM	–	–	53 µM/s	–
Cc1cc(C)c2cc(C#N)c(NCCNC(=O)c3ccncc3)nc2c1	10 µM	–	7.3 µM	–	–	220 µM/s	–
Cc1cc(C)c2cc(C#N)c(NCCCNC(=O)c3cccnc3)nc2c1	16 µM	–	3 µM	–	–	115 µM/s	–
COc1ccccc1C(=O)N1CCN(c2nc3cc(C)cc(C)c3cc2C#N)CC1	1 µM	Not Active	–	–	–	129 µM/s	–
Cc1cc(C)c2cc(C#N)c(N3CCN(C(=O)c4ccncc4)CC3)nc2c1	–	Not Active	–	Not Active	–	–	–
Cc1cc(C)c2cc(C#N)c(NCCNC(=O)c3ccccn3)nc2c1	1.2 µM	Not Active	–	–	–	80 µM/s	–
COc1ccc(C(=O)NCCNc2nc3cc(C)cc(C)c3cc2C#N)cc1	4.1 µM	–	3 µM	–	Active	181 µM/s	Active
Cc1cc(C)c2cc(C#N)c(NCCNC(=O)c3cccnc3)nc2c1	13.2 µM	–	2.7 µM	–	–	242 µM/s	–

Now from value to molecule, other results behind:

EC50 [2, 7]	EC50 [3]	EC50 [4]	EC50 ([2]; frt)	Activity [5]	Structure (SMILES)	Vmax [1]	Activity [6]
27.6 µM	Not Active	–	–	–	COc1ccccc1C(=O)NCCCNc1nc2cc(C)cc(C)c2cc1C#N	254 µM/s	–
55 µM	–	4.2 µM	–	–	COc1ccc(C(=O)NCCNc2nc3cc(C)cc(C)c3cc2C#N)c(OC)c1	426 µM/s	–
6.1 µM	Not Active	–	–	–	Cc1cc(C)c2cc(C#N)c(NCCCNC(=O)c3ccccn3)nc2c1	233 µM/s	–
5.9 µM	–	2.2 µM	–	Active	COc1cccc(C(=O)NCCNc2nc3cc(C)cc(C)c3cc2C#N)c1	216 µM/s	Active
5 µM	–	4.3 µM	–	–	COc1ccc(C(=O)NCCCNc2nc3cc(C)cc(C)c3cc2C#N)cc1	231 µM/s	–
4.6 µM	–	4.6 µM	–	–	COc1cccc(C(=O)NCCCNc2nc3cc(C)cc(C)c3cc2C#N)c1	147 µM/s	–
2.3 µM	–	11 µM	–	–	COc1ccccc1C(=O)NCCNc1nc2cc(C)cc(C)c2cc1C#N	154 µM/s	–
10 µM	Not Active	–	–	–	Cc1cc(C)c2cc(C#N)c(NCCNC(=O)c3ccccc3)nc2c1	210 µM/s	–
